Reference: ChEMBL document CHEMBL1134622, “Piperazine-based CCR5 antagonists as HIV-1 inhibitors. II. Discovery of 1-[(2,4-dimethyl-3-pyridinyl)carbonyl]-4- methyl-4-[3(S)-methyl-4-[1(S)-[4-(trifluoromethyl)phenyl]ethyl]-1-piperazinyl]- piperidine N1-oxide (Sch-350634), an orally bioavailable, potent CCR5 antagonist” (J Med Chem, 2001)

Key:
[1] = molecular target: T1, C-C chemokine receptor type 5 (Homo sapiens, UniProt P51681); assay: Inhibitory activity against C-C chemokine receptor type 5
How it was run: (§1)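 CCR5 Ki in nM. Standard error 10%; assay-to-assay variability 2-3-fold.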

[2] = molecular target: T1, C-C chemokine receptor type 5; assay: Binding affinity towards C-C chemokine receptor type 5; how it was run: as §1
Rattus norvegicus = assay: Pharmacokinetic characterization measured on oral blood levels in rat at 10 mg/kg (0-6 hr); assay type: ADME, organism-based; design: time < 6 hr, dose 10 mg/kg, route oral; conditions: in vivo
How it was run: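 Rats given compound orally at 10 mg/kg. Plasma concentrations followed over 6 h. Blood levels expressed as AUC (0-6 h) of the concentration-time plot, in ng/mL h.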

U-87 MG [3] = assay: Inhibition of the entry of HIV-1 reporter virus (ADA) into U-87 cells; assay type: functional, cell-based, U-87MG ATCC; conditions: Homo sapiens
How it was run: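 Single-cycle infectivity assay in U-87 cells with HIV-1 reporter virus (ADA). IC50 is the concentration giving 50% inhibition of viral entry. 95% confidence limit within 1 log; intra-assay variation under 0.5 log.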

[4] = Bioavailability in dog after oral administration.; assay type: ADME, organism-based, Canis lupus familiaris; conditions: in vivo, read-out: BA
How it was run: (§2)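 Beagle dogs and cynomolgus monkeys. IV dose 1 mg/kg. Oral dose 3 mg/kg in dog, 10 mg/kg in monkey. Plasma sampled over 0-24 h. […] Bioavailability is dose-corrected from oral vs iv AUC.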

[5] = Half life determined after iv administration to dog; assay type: ADME, organism-based, Canis lupus familiaris; conditions: in vivo; how it was run: as §2
[6] = molecular target: T1, C-C chemokine receptor type 5; assay: Binding affinity at C-C chemokine receptor type 5; how it was run: as §1
[7] = Maximum plasma concentration after oral administration in dog; assay type: ADME, organism-based, Canis lupus familiaris; design: route oral; how it was run: as §2
Cynomolgus monkey [8] = assay: Area under concentration curve in cynomolgus monkey after iv administration; assay type: ADME, organism-based, Macaca fascicularis; conditions: in vivo; how it was run: as §2
Canis familiaris [9] = assay: Area under concentration curve in Beagle dogs after oral administration (0-24 hr); assay type: ADME, organism-based, Canis lupus familiaris; design: time < 24 hr, route oral; conditions: dog, in vivo; how it was run: as §2
Cynomolgus monkey [10] = assay: Area under concentration curve in cynomolgus monkey after oral administration; assay type: ADME, organism-based, Macaca fascicularis; conditions: in vivo; how it was run: as §2
[11] = Maximum plasma concentration after oral administration in monkey; assay type: ADME, organism-based; design: route oral; conditions: simiiformes; how it was run: as §2
[12] = Bioavailability in monkey after oral administration.; assay type: ADME, organism-based; conditions: simiiformes, in vivo, read-out: BA; how it was run: as §2
[13] = Time required for the maximum plasma concentration in rat.; assay type: ADME, organism-based
[14] = Plasma concentration after 6 hours of oral administration in rat; assay type: ADME, organism-based; conditions: read-out: C6h
[15] = molecular target: T2, Muscarinic acetylcholine receptor M2 (Homo sapiens, UniProt P08172); assay: Binding affinity against muscarinic acetylcholine receptor M2
T2 sequence (P08172 whole entry): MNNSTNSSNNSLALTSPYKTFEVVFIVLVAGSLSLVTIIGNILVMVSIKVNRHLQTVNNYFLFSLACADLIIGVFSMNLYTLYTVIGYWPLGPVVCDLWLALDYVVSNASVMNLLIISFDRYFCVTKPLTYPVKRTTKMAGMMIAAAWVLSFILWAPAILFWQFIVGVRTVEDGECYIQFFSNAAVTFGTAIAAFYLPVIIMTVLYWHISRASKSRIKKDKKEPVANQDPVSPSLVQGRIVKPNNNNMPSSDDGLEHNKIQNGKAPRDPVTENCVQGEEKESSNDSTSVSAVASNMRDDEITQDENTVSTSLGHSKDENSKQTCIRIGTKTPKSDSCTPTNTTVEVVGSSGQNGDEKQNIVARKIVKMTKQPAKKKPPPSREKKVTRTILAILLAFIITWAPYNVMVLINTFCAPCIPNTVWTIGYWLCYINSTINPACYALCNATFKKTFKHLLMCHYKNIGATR

Canis familiaris [16] = assay: Area under concentration curve in Beagle dogs after iv administration (0-24 hr); assay type: ADME, organism-based, Canis lupus familiaris; design: time < 24 hr, route intravenous; conditions: dog, in vivo; how it was run: as §2
[17] = Half life determined after iv administration to monkey; assay type: ADME, organism-based; conditions: simiiformes, in vivo; how it was run: as §2
U-87 MG [18] = assay: Inhibition of the entry of HIV-1 reporter virus (JrF1) into U-87 cells; assay type: functional, cell-based, U-87MG ATCC; conditions: Homo sapiens
How it was run: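 Entry of HIV-1 reporter virus (JrFl) into U-87 cells. IC50 is the concentration inhibiting entry by 50%. 95% confidence limit within 1 log; intra-assay variation under 0.5 log.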

[19] = Plasma concentration after 0 hours of intravenous administration in dog; assay type: ADME, organism-based, Canis lupus familiaris; conditions: read-out: Co; how it was run: as §2
[20] = Time required for the maximum plasma concentration in rat blood levels at 10 mg/kg; assay type: ADME, organism-based; design: dose 10 mg/kg
[21] = Plasma concentration after 0 hours of intravenous administration in cunomolgus monkey; assay type: ADME, organism-based, Macaca fascicularis; conditions: cynomolgus monkey; how it was run: as §2

T1 sequence (P51681 whole entry): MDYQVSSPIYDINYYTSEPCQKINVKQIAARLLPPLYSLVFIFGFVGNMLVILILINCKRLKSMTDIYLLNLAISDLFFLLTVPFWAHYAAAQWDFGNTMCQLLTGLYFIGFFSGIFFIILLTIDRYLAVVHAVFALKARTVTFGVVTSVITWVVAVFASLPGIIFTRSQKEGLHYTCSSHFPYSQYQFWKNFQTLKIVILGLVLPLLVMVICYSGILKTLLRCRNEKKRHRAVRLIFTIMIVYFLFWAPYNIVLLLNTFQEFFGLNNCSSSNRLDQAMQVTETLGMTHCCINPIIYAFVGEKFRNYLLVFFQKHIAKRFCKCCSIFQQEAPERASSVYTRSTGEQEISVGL

Compound `Cc1cccc(C)c1C(=O)N1CCC(N2CCN([C@@H](C)c3ccc(Br)cc3)[C@@H](C)C2)CC1` has an IC50 [1] of 6 nM and a Ki [2] of 23 nM.
For `C[C@H]1CN(C2(C)CCN(C(=O)c3c(N)cccc3Cl)CC2)CCN1[C@@H](C)c1ccc(I)cc1`, the Ki [2] was 12 nM, the AUC (Rattus norvegicus) was 1980 ng·h/mL and the IC50 (U-87 MG [3]) was 2 nM.
Work on `Cc1cc[n+]([O-])c(C)c1C(=O)N1CCC(C)(N2CCN([C@@H](C)c3ccc(C(F)(F)F)cc3)[C@@H](C)C2)CC1` yielded a bioavailability [4] of 65%, a half-life [5] of 6 h and a Ki [6] of 7 nM. It also gave a Cmax [7] of 690 ng/mL, an AUC (Rattus norvegicus) of 9240 ng·h/mL and an AUC (Cynomolgus monkey [8]) of 2610 ng·h/mL. For the same compound, the AUC (Canis familiaris [9]) was 6290 ng·h/mL, the IC50 (U-87 MG [3]) was 1 nM and the AUC (Cynomolgus monkey [10]) was 15400 ng·h/mL. For the same compound, the Cmax [11] was 1420 ng/mL, the bioavailability [12] was 59% and the Tmax [13] was 2.5 h. It also gave a concentration at 6 h [14] of 1300 ng/mL, a Ki [15] of 250 nM and an AUC (Canis familiaris [16]) of 3240 ng·h/mL. The half-life [17] was 4 h.
`C[C@H]1CN(C2(C)CCN(C(=O)c3c(N)cccc3Cl)CC2)CCN1[C@@H](C)c1ccc(C(F)(F)F)cc1` showed a Ki [2] of 5 nM, an AUC (Rattus norvegicus) of 1870 ng·h/mL and an IC50 (U-87 MG [3]) of 1.2 nM.
`Cc1cccc(O)c1C(=O)N1CCC(C)(N2CCN([C@@H](C)c3ccc(C(F)(F)F)cc3)[C@@H](C)C2)CC1` showed a Ki [2] of 5 nM, an AUC (Rattus norvegicus) of 2540 ng·h/mL and an IC50 (U-87 MG [3]) of 3.2 nM.
For `Cc1cccc(C)c1C(=O)N1CCC(C)(N2CCN([C@@H](C)c3ccc(C(F)(F)F)cc3)[C@@H](C)C2)CC1`, the Ki [2] was 1 nM, the AUC (Rattus norvegicus) was 922 ng·h/mL and the IC50 (U-87 MG [3]) was 0.4 nM.
`Cc1cccc(C)c1C(=O)N1CCC(N2CCN([C@@H](C)c3ccccc3)[C@@H](C)C2)CC1` gave a Ki [2] of 275 nM.
In the case of `Cc1cccc(C)c1C(=O)N1CCC(N2CCN([C@@H](C)c3ccc(I)cc3)[C@@H](C)C2)CC1`, the Ki [2] is reported as 20 nM and the IC50 (U-87 MG [18]) is reported as 7 nM.
Work on `Cc1cccc(C)c1C(=O)N1CCC(N2CCN(Cc3ccc(I)cc3)CC2)CC1` yielded a Ki [2] of 440 nM.
In the case of `Cc1cccc(C)c1C(=O)N1CCC(N2CCN(Cc3ccc(I)cc3)[C@@H](C)C2)CC1`, the Ki [2] is reported as 30 nM.
With `C[C@H]1CN(C2(C)CCN(C(=O)c3c(N)cccc3Cl)CC2)CCN1[C@@H](C)c1ccc(S(C)(=O)=O)cc1` the Ki [2] was 5 nM, the AUC (Rattus norvegicus) was 447 ng·h/mL and the IC50 (U-87 MG [3]) was 0.8 nM.
For `Cc1cccc(O)c1C(=O)N1CCC(C)(N2CCN([C@@H](C)c3ccc(I)cc3)[C@@H](C)C2)CC1`, the Ki [2] was 7 nM, the AUC (Rattus norvegicus) was 2810 ng·h/mL and the IC50 (U-87 MG [3]) was 1 nM.
`Cc1cccc(C)c1C(=O)N1CCC(C)(N2CCN(Cc3ccc(I)cc3)[C@@H](C)C2)CC1` gave a Ki [2] of 8 nM and an IC50 (U-87 MG [18]) of 2.7 nM.
In the case of `Cc1cccc(C)c1C(=O)N1CCC(C)(N2CCN(Cc3ccc(I)cc3)CC2)CC1`, the Ki [2] is reported as 62 nM.
`Cc1cccc(C)c1C(=O)N1CCC(C)(N2CCN([C@@H](C)c3ccc(S(C)(=O)=O)cc3)[C@@H](C)C2)CC1` gave a Ki [2] of 3 nM and an IC50 (U-87 MG [3]) of 0.5 nM.
`Cc1cccc(O)c1C(=O)N1CCC(C)(N2CCN([C@@H](C)c3ccc(S(C)(=O)=O)cc3)[C@@H](C)C2)CC1` gave a Ki [2] of 15 nM, an AUC (Rattus norvegicus) of 384 ng·h/mL and an IC50 (U-87 MG [3]) of 4 nM.
`Cc1ccnc(C)c1C(=O)N1CCC(C)(N2CCN([C@@H](C)c3ccc(C(F)(F)F)cc3)[C@@H](C)C2)CC1` showed a bioavailability [4] of 33%, a concentration at 0 h [19] of 346 ng/mL and a Ki [6] of 2.3 nM. The Cmax [7] was 226 ng/mL, the AUC (Rattus norvegicus) was 3900 ng·h/mL and the AUC (Cynomolgus monkey [8]) was 996 ng·h/mL. It also gave an AUC (Canis familiaris [9]) of 1580 ng·h/mL, an IC50 (U-87 MG [3]) of 0.5 nM and an AUC (Cynomolgus monkey [10]) of 2740 ng·h/mL. It also gave a Tmax [20] of 1.5 h, a Cmax [11] of 281 ng/mL and a bioavailability [12] of 27.5%. It also gave a C0 at 0 h [21] of 390 ng/mL, a Ki [15] of 2500 nM and an AUC (Canis familiaris [16]) of 1610 ng·h/mL.
Work on `Cc1cccc(C)c1C(=O)N1CCC(C)(N2CCN([C@@H](C)c3ccc(I)cc3)[C@@H](C)C2)CC1` yielded a Ki [2] of 5 nM, an AUC (Rattus norvegicus) of 822 ng·h/mL and an IC50 (U-87 MG [3]) of 1 nM.
